Legend:
Plasma [1] = assay: Terminal half life in non-perfused Sprague-Dawley rat plasma assessed as active metabolite oseltamivir carboxylate level at 30 mg/kg, iv; assay type: ADME, organism-based; design: dose 30 mg/kg, route intravenous; settings: in vivo
In short: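 Nonfasted Sprague-Dawley rats given 30 mg/kg i.v. in 0.9% NaCl pH 4.0 by tail vein over 20–30 s. Terminal sampling under isoflurane at 5 min, 0.25, 0.5, 1, 2, 4 and 8 h (4–5 rats/time): plasma, CSF, and brain homogenate, with or without saline perfusion. LC-MS/MS. t1/2, Vss and ratios from noncompartmental analysis of pooled composite concentrations.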

Plasma [2] = assay: AUC (0 to 8 hrs) after iv dose in non-perfused Sprague-Dawley rat plasma assessed as active metabolite oseltamivir carboxylate level at 30 mg/kg; settings: in vivo
[3] = Prodrug conversion in 7 days old female rat liver S9 fractions assessed as conversion of oseltamivir to oseltamivir carboxylate; assay type: ADME, subcellular, S9 fraction
In short: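 S9 from brain or liver (rat S9 made by homogenizing tissue in ~4 ml Tris-sucrose buffer per g, supernatant after 9,000 × g at 10°C; pooled human brain and liver S9 also used), protein by bicinchoninic acid assay. Oseltamivir: triplicate, 10 μM 14C-oseltamivir final, 1.0 mg S9 protein, 100 mM Tris-HCl pH 7.4, 30 min at 37°C, quenched with TCA-acetonitrile.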

[4] = Prodrug conversion in 42 days old male rat liver S9 fractions assessed as oseltamivir carboxylate generation rate assessed per mg of protein per min; assay type: ADME, subcellular, S9 fraction
In short: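 Rat brain or liver S9 (9,000 × g supernatant; 1.0 mg protein) was incubated in triplicate with 10 µM 14C-oseltamivir (final) in 100 mM Tris-HCl pH 7.4 for 30 min at 37°C. Reactions were quenched with TCA-acetonitrile, and the fraction converted to OC was measured by radioflow HPLC with fractionation. Rate was calculated as (pmol/ml substrate × fraction hydrolyzed)/(mg protein/ml × time), minus the no-protein background.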

Row | SMILES | beta t1/2 (Plasma [1]) [h] | AUC (Plasma [2]) | Activity [3] [%] | Activity [4] [pmol/s]
1 | CCC(CC)O[C@@H]1C=C(C(=O)O)C[C@H](N)[C@H]1NC(C)=O [OSELTAMIVIR CARBOXYLATE] | 1.69 | 13600 | – | –
2 | CCOC(=O)C1=C[C@@H](OC(CC)CC)[C@H](NC(C)=O)[C@@H](N)C1 [OSELTAMIVIR] | – | – | 0.1 | 2.11
